Test results published in ChEMBL document CHEMBL4689842, “EUbOPEN Chemogenomics Library wave 1” (2021).

Assays:
Assay type in all cases: toxicity, cell-based
HEK-293T = test: Incucyte cell viability with HEK293T; settings: human, 10 µM, compound concentration 10 uM; also: filed as whole numbers so only -1 and 0 and 1 occur
U2OS [1] = test: Multiplex assay against U2OS; settings: human
Method in brief: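 Compound was added to live cells that had been stained at seeding with Hoechst33342, BioTracker Green Microtubule Cytoskeleton Dye, MitoTracker Red and Annexin V Alexa Fluor 680, and imaging followed on a CQ1 microscope at 37°C and 5% CO2. CellPathfinder machine-learning gating divided cells into Hoechst high-intensity objects or normal cells, normal cells into healthy, pyknosed or fragmented nuclei, and pyknosed cells into mitotic or apoptotic. Tubulin, mitochondrial-mass and membrane-permeability phenotypes are per cents of healthy-nucleus cells.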

Fibroblast = test: Incucyte cell viability with human fibroblast; settings: 10 µM, compound concentration 10 uM; also: filed as whole numbers so only -1 and 0 and 1 occur
U2OS [2] = test: Incucyte cell viability with U2OS; settings: human, 10 µM, compound concentration 10 uM; also: filed as whole numbers so only -1 and 0 and 1 occur
[3] = 6 h, replicate number 1, timepoint 6 hours
[4] = 12 h, replicate number 1, timepoint 12 hours
[5] = 18 h, replicate number 1, timepoint 18 hours
[6] = 24 h, replicate number 1, timepoint 24 hours
[7] = 12 h, 1 µM, compound concentration 1 uM, replicate 1
[8] = 12 h, 1 µM, compound concentration 1 uM, replicate 2
[9] = 12 h, 10 µM, compound concentration 10 uM, replicate 1
[10] = 12 h, 10 µM, compound concentration 10 uM, replicate 2
[11] = 24 h, 1 µM, compound concentration 1 uM, replicate 1
[12] = 24 h, 1 µM, compound concentration 1 uM, replicate 2
[13] = 24 h, 10 µM, compound concentration 10 uM, replicate 1
[14] = 24 h, 10 µM, compound concentration 10 uM, replicate 2
[15] = 48 h, 1 µM, compound concentration 1 uM, replicate 1
[16] = 48 h, 1 µM, compound concentration 1 uM, replicate 2
[17] = 48 h, 10 µM, compound concentration 10 uM, replicate 1
[18] = 48 h, 10 µM, compound concentration 10 uM, replicate 2

Compound: C[C@@H](Oc1cc(-n2cnc3ccc(CN4CCN(C)CC4)cc32)sc1C(N)=O)c1ccccc1C(F)(F)F [GSK-461364]
- Growth Rate (HEK-293T; [3]): 0
- Growth Rate (HEK-293T; [4]): 0
- Growth Rate (HEK-293T; [5]): 0
- Growth Rate (HEK-293T; [6]): 0
- Population Apoptotic (%) (U2OS [1]; [7]): 55%
- Population Fragmented Nuclei (%) (U2OS [1]; [7]): 13%
- Population Healthy Nuclei (%) (U2OS [1]; [7]): 70%
- Population Hoechst High Intensity Objects (%) (U2OS [1]; [7]): 7%
- Population Membrane Permeable-Phenotype (%) (U2OS [1]; [7]): 7%
- Population Mitochondria Different-Phenotype (%) (U2OS [1]; [7]): 60%
- Population Mitotic Cells (%) (U2OS [1]; [7]): 45%
- Population Normal (%) (U2OS [1]; [7]): 92%
- Population Pyknosed Nuclei (%) (U2OS [1]; [7]): 15%
- Population Tubulin-Different-Phenotype (%) (U2OS [1]; [7]): 84%
- Total Cell Count (U2OS [1]; [7]): 153
- Population Apoptotic (%) (U2OS [1]; [8]): 12%
- Population Fragmented Nuclei (%) (U2OS [1]; [8]): 12%
- Population Healthy Nuclei (%) (U2OS [1]; [8]): 71%
- Population Hoechst High Intensity Objects (%) (U2OS [1]; [8]): 4%
- Population Membrane Permeable-Phenotype (%) (U2OS [1]; [8]): 12%
- Population Mitochondria Different-Phenotype (%) (U2OS [1]; [8]): 35%
- Population Mitotic Cells (%) (U2OS [1]; [8]): 87%
- Population Normal (%) (U2OS [1]; [8]): 95%
- Population Pyknosed Nuclei (%) (U2OS [1]; [8]): 16%
- Population Tubulin-Different-Phenotype (%) (U2OS [1]; [8]): 30%
- Population Apoptotic (%) (U2OS [1]; [9]): 58%
- Population Fragmented Nuclei (%) (U2OS [1]; [9]): 14%
- Population Healthy Nuclei (%) (U2OS [1]; [9]): 40%
- Population Hoechst High Intensity Objects (%) (U2OS [1]; [9]): 9%
- Population Membrane Permeable-Phenotype (%) (U2OS [1]; [9]): 81%
- Population Mitochondria Different-Phenotype (%) (U2OS [1]; [9]): 100%
- Population Mitotic Cells (%) (U2OS [1]; [9]): 41%
- Population Normal (%) (U2OS [1]; [9]): 90%
- Population Pyknosed Nuclei (%) (U2OS [1]; [9]): 44%
- Population Tubulin-Different-Phenotype (%) (U2OS [1]; [9]): 100%
- Total Cell Count (U2OS [1]; [9]): 137
- Population Apoptotic (%) (U2OS [1]; [10]): 40%
- Population Fragmented Nuclei (%) (U2OS [1]; [10]): 13%
- Population Healthy Nuclei (%) (U2OS [1]; [10]): 55%
- Population Membrane Permeable-Phenotype (%) (U2OS [1]; [10]): 71%
- Population Mitotic Cells (%) (U2OS [1]; [10]): 59%
- Population Pyknosed Nuclei (%) (U2OS [1]; [10]): 31%
- Population Apoptotic (%) (U2OS [1]; [11]): 78%
- Population Fragmented Nuclei (%) (U2OS [1]; [11]): 16%
- Population Healthy Nuclei (%) (U2OS [1]; [11]): 65%
- Population Hoechst High Intensity Objects (%) (U2OS [1]; [11]): 6%
- Population Membrane Permeable-Phenotype (%) (U2OS [1]; [11]): 8%
- Population Mitochondria Different-Phenotype (%) (U2OS [1]; [11]): 65%
- Population Mitotic Cells (%) (U2OS [1]; [11]): 21%
- Population Normal (%) (U2OS [1]; [11]): 93%
- Population Pyknosed Nuclei (%) (U2OS [1]; [11]): 17%
- Population Tubulin-Different-Phenotype (%) (U2OS [1]; [11]): 91%
- Population Apoptotic (%) (U2OS [1]; [12]): 50%
- Population Fragmented Nuclei (%) (U2OS [1]; [12]): 14%
- Population Healthy Nuclei (%) (U2OS [1]; [12]): 68%
- Population Hoechst High Intensity Objects (%) (U2OS [1]; [12]): 4%
- Population Membrane Permeable-Phenotype (%) (U2OS [1]; [12]): 18%
- Population Mitochondria Different-Phenotype (%) (U2OS [1]; [12]): 35%
- Population Mitotic Cells (%) (U2OS [1]; [12]): 50%
- Population Normal (%) (U2OS [1]; [12]): 95%
- Population Tubulin-Different-Phenotype (%) (U2OS [1]; [12]): 28%
- Population Apoptotic (%) (U2OS [1]; [13]): 90%
- Population Fragmented Nuclei (%) (U2OS [1]; [13]): 23%
- Population Healthy Nuclei (%) (U2OS [1]; [13]): 21%
- Population Hoechst High Intensity Objects (%) (U2OS [1]; [13]): 8%
- Population Membrane Permeable-Phenotype (%) (U2OS [1]; [13]): 92%
- Population Mitochondria Different-Phenotype (%) (U2OS [1]; [13]): 100%
- Population Mitotic Cells (%) (U2OS [1]; [13]): 9%
- Population Normal (%) (U2OS [1]; [13]): 91%
- Population Pyknosed Nuclei (%) (U2OS [1]; [13]): 54%
- Population Tubulin-Different-Phenotype (%) (U2OS [1]; [13]): 100%
- Total Cell Count (U2OS [1]; [13]): 138
- Population Apoptotic (%) (U2OS [1]; [14]): 82%
- Population Fragmented Nuclei (%) (U2OS [1]; [14]): 10%
- Population Healthy Nuclei (%) (U2OS [1]; [14]): 47%
- Population Hoechst High Intensity Objects (%) (U2OS [1]; [14]): 6%
- Population Membrane Permeable-Phenotype (%) (U2OS [1]; [14]): 90%
- Population Mitotic Cells (%) (U2OS [1]; [14]): 17%
- Population Normal (%) (U2OS [1]; [14]): 93%
- Population Pyknosed Nuclei (%) (U2OS [1]; [14]): 41%
- Population Apoptotic (%) (U2OS [1]; [15]): 71%
- Population Fragmented Nuclei (%) (U2OS [1]; [15]): 22%
- Population Healthy Nuclei (%) (U2OS [1]; [15]): 51%
- Population Hoechst High Intensity Objects (%) (U2OS [1]; [15]): 10%
- Population Membrane Permeable-Phenotype (%) (U2OS [1]; [15]): 18%
- Population Mitochondria Different-Phenotype (%) (U2OS [1]; [15]): 57%
- Population Mitotic Cells (%) (U2OS [1]; [15]): 28%
- Population Normal (%) (U2OS [1]; [15]): 89%
- Population Pyknosed Nuclei (%) (U2OS [1]; [15]): 25%
- Population Tubulin-Different-Phenotype (%) (U2OS [1]; [15]): 85%
- Total Cell Count (U2OS [1]; [15]): 246
- Population Apoptotic (%) (U2OS [1]; [16]): 47%
- Population Fragmented Nuclei (%) (U2OS [1]; [16]): 10%
- Population Healthy Nuclei (%) (U2OS [1]; [16]): 68%
- Population Hoechst High Intensity Objects (%) (U2OS [1]; [16]): 5%
- Population Membrane Permeable-Phenotype (%) (U2OS [1]; [16]): 27%
- Population Mitochondria Different-Phenotype (%) (U2OS [1]; [16]): 25%
- Population Mitotic Cells (%) (U2OS [1]; [16]): 52%
- Population Normal (%) (U2OS [1]; [16]): 94%
- Population Pyknosed Nuclei (%) (U2OS [1]; [16]): 20%
- Population Tubulin-Different-Phenotype (%) (U2OS [1]; [16]): 30%
- Total Cell Count (U2OS [1]; [16]): 128
- Population Apoptotic (%) (U2OS [1]; [17]): 98%
- Population Fragmented Nuclei (%) (U2OS [1]; [17]): 27%
- Population Healthy Nuclei (%) (U2OS [1]; [17]): 14%
- Population Hoechst High Intensity Objects (%) (U2OS [1]; [17]): 11%
- Population Membrane Permeable-Phenotype (%) (U2OS [1]; [17]): 100%
- Population Mitochondria Different-Phenotype (%) (U2OS [1]; [17]): 94%
- Population Mitotic Cells (%) (U2OS [1]; [17]): 1%
- Population Normal (%) (U2OS [1]; [17]): 88%
- Population Pyknosed Nuclei (%) (U2OS [1]; [17]): 58%
- Population Tubulin-Different-Phenotype (%) (U2OS [1]; [17]): 100%
- Total Cell Count (U2OS [1]; [17]): 138
- Population Apoptotic (%) (U2OS [1]; [18]): 82%
- Population Fragmented Nuclei (%) (U2OS [1]; [18]): 20%
- Population Healthy Nuclei (%) (U2OS [1]; [18]): 43%
- Population Hoechst High Intensity Objects (%) (U2OS [1]; [18]): 8%
- Population Membrane Permeable-Phenotype (%) (U2OS [1]; [18]): 97%
- Population Mitochondria Different-Phenotype (%) (U2OS [1]; [18]): 100%
- Population Mitotic Cells (%) (U2OS [1]; [18]): 17%
- Population Normal (%) (U2OS [1]; [18]): 91%
- Population Pyknosed Nuclei (%) (U2OS [1]; [18]): 36%
- Total Cell Count (U2OS [1]; [18]): 108
- Growth Rate (Fibroblast; 0 h, replicate number 2, timepoint 0 hours): 0
- Growth Rate (Fibroblast; [3]): 0
- Growth Rate (Fibroblast; 6 h, replicate number 2, timepoint 6 hours): 1
- Growth Rate (Fibroblast; [4]): 0
- Growth Rate (Fibroblast; [5]): 0
- Growth Rate (Fibroblast; [6]): 0
- Growth Rate (U2OS [2]; [3]): 1
- Growth Rate (U2OS [2]; [4]): 0
- Growth Rate (U2OS [2]; [5]): 0
- Growth Rate (U2OS [2]; [6]): 0
